Bioassay records deposited in PubChem BioAssay by several laboratories.
Shown are actives, neighbours in structure and some others; about 3% of the full set was active somewhere.
FID counter: compounds displacing fluorescent DNA intercalator, primary screen, artefact control for HCV NS3 helicase inhibitor project, biochemical, FID fluorescence; DNA fluorescent intercalator displacement; inhibition, % at 7.9 µM; 290,000 tested, 0.17% active; in the data active = inhibition above about 37%;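 note: higher means more ethidium bromide displaced from hairpin DNA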
TMEM16A inh: TMEM16A chloride channel inhibitors, primary screen, cell-based, HTS | Anoctamin-1 (Mus musculus), Q8BHY3 | HEK293 TMEM16A/YFP iodide influx fluorescence, ionomycin | normalized B-score (activity score, 25-100; higher = stronger inhibition) at 10 µM | 310,000 tested, 1.2% active;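 active = ratio plate-corrected score three or more library SD toward inhibition, starting fluorescence score within five deviations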;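 note: score derived from kinetic fluorescence span divided by baseline fluorescence per well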
SR-BI HDL uptake: inhibitors of SR-BI mediated HDL lipid uptake, primary screen, ldlA[mSR-BI] cells, fluorescence, single point; 320,000 tested, 0.96% active; inhibition, % at 12.5 µM; Scavenger receptor class B member 1 (Mus musculus), Q61009; ldlA[mSR-BI] CHO cells, DiI-HDL uptake fluorescence, 3 h;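 active = mean replicate inhibition of at least 70% and a set share of replicates each scoring 70 or more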
TMEM16A act: TMEM16A chloride channel activators or potentiators, primary screen, cell-based, HTS; Anoctamin-1 (Mus musculus), Q8BHY3; HEK293 TMEM16A/YFP-H148Q/I152L, iodide quench fluorescence; stronger effect = lower value; B-score at 10 µM; 340,000 tested, 0.3% active;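 active = fluorescence-ratio B-score plate-corrected deviation score at least 3 library SD below zero, with starting fluorescence score within 5 deviations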;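 note: channel opened by trigger with iodide after compound preincubation; score built on the fluorescence ratio of max minus min over baseline; more negative score means more quench and so TMEM16A activation or potentiation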
Kir21 block: inhibitors of mouse Kir2.1 inward-rectifier potassium channel | HEK293-Kir2.1, FluxOR thallium flux fluorescence; stronger effect = lower value | Inward rectifier potassium channel 2 (Mus musculus), P35561 | 310,000 tested, 0.85% active | B-score at 10 µM;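 active = fluorescence ratio B-score at or below minus 3 SD of library scores, with starting-brightness B-score within 2 SD, cut at about -4.2 in these data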;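 note: channel flux triggered by added potassium and thallium sulfate stimulus; B-score of peak minus minimum fluorescence over baseline after thallium stimulus; more negative B-score means stronger Kir2.1 block with less thallium influx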
Target sequence (P35561 whole entry, looked up): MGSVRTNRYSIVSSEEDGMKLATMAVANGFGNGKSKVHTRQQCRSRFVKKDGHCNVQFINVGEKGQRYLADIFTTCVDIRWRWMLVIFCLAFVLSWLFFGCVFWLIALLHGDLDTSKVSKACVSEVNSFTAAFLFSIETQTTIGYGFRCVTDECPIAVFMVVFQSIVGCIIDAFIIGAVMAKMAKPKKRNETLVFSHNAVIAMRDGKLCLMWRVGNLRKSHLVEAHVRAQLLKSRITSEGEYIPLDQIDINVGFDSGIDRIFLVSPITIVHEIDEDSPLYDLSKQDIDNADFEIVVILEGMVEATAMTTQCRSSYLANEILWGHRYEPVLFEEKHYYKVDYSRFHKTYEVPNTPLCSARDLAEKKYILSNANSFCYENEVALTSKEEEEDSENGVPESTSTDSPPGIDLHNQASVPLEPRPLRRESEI
SR-BI DiI-HDL act: activators of SR-BI mediated DiI-HDL uptake, primary screen, ldlA[mSR-BI] CHO cells, DiI fluorescence. 3 h; 100 = double the neutral-control signal. activation, % at 12.5 µM. 320,000 tested, 0.096% active. AID 504775, 2011;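 active = mean replicate activation of at least 60% and every replicate at or above 60%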
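Material – SR-BI-overexpressing, LDLR-lacking CHO cells · Medium – BSA-supplemented, HEPES-buffered Ham's F12, pH 7.4 · Doses – single concentration · Times – compound with DiI-HDL co-incubation, 3 h at 37 °C · Measured by – bottom-read fluorescence, 550/595 nm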
Large screens that a line does not name were inactive.

COC(=O)c1c(NC(=O)CCc2ccc(C)o2)sc(C)c1C	TMEM16A inh 100
O/C=c1\ccc2cccc3nc(C(F)(F)F)nc1c23	none
O=C(CCS(=O)(=O)c1ccccc1)Nc1ccccc1-c1nc2ccccc2s1	SR-BI HDL uptake 72
O=C(c1oc2ccccc2c1N1CCCCC1)N1CCCCC1	SR-BI HDL uptake 78.2
COc1cc(OC)c(NC(=O)c2cncn2-c2ccc(F)cc2)cc1Cl	SR-BI HDL uptake 71.7
Cc1nn(-c2ccccc2)c2nc(-c3cccs3)cc(C(=O)NN)c12	SR-BI HDL uptake 84
Cc1nc(Nc2ccc(S(N)(=O)=O)cc2)sc1C(=O)Nc1ccccc1	TMEM16A act -8.9
CSCCC(NC(=O)C1CCC(C)CC1)C(=O)Nc1ccc(NC(C)=O)cc1 (configuration not stated)	none (no result: SR-BI HDL uptake, SR-BI DiI-HDL act)
COc1ccc(Nc2cc(C)c3ccc(O)cc3n2)cc1	Kir21 block -4.7 (no result: SR-BI HDL uptake, SR-BI DiI-HDL act)
O=C(CCc1ccc(S(=O)(=O)N2CCOCC2)cc1)Nc1nc(COc2ccccc2)cs1	TMEM16A inh 25
COc1ccc(NC(=O)NCCN2CCN(c3cc(OC)ccc3OC)CC2)cc1	none
CN(C)CCCOc1cccc(Oc2ccccc2)c1	none
COCCCN(C(=O)Cc1csc(-c2cccc(Cl)c2)n1)c1c(N)n(Cc2ccccc2)c(=O)[nH]c1=O	none (no result: FID counter)
COc1ccccc1/C=N/NC(=O)c1cccc(NC(=O)c2ccccc2Cl)c1	SR-BI HDL uptake 77.1
O=C(Nc1ncc([N+](=O)[O-])s1)c1ccccc1Br	TMEM16A inh 100
COc1ccc(NS(=O)(=O)c2ccc(O)c(NC(=O)c3cc4c(C)nn(-c5ccc(F)cc5)c4s3)c2)cc1	SR-BI HDL uptake 77
Cc1ccc(S(=O)(=O)N2[C@@H](c3ccccc3)C(C(=O)O)=CC[C@H]2c2ccc(Cl)cc2)cc1	none (no result: FID counter, Kir21 block)
CN(Cc1ccccc1)C(=O)C1CCCN(Cc2ccc(Cl)cc2)C1 (configuration not stated)	Kir21 block -4.2
Cn1ccsc1=NC(=O)c1ccc(OC(F)(F)F)cc1	none
CCC(=O)c1c(NC(CC)CO)cc(C)oc1=O (configuration not stated)	none
CCC(C)C(N)C1=NC(C(=O)N[C@@H](CC(C)C)C(=O)N[C@H](CCC(=O)[O-])C(=O)N[C@H](C(=O)N[C@H]2CCCCNC(=O)[C@H](CC(N)=O)NC(=O)[C@@H](CC(=O)[O-])NC(=O)[C@H](Cc3cnc[nH]3)NC(=O)[C@@H](Cc3ccccc3)NC(=O)[C@H]([C@@H](C)CC)NC(=O)[C@@H](CCCN)NC2=O)[C@@H](C)CC)CS1.[Zn+2] (some centres not stated)	none (no result: FID counter, TMEM16A inh, Kir21 block)
C=CCNC(=S)N1N=C(c2ccco2)CC1c1ccco1 (configuration not stated)	none (no result: FID counter, TMEM16A inh, Kir21 block)
CC(=O)c1ccc(NC(=O)CC(C)S(=O)(=O)c2ccc3c(c2)CCN3C(C)=O)cc1 (configuration not stated)	none
COc1cc(C(=O)Nc2ccc(N3CCN(C(=O)c4ccc(C)cc4)CC3)cc2)cc(OC)c1OC	SR-BI HDL uptake 76 (no result: SR-BI DiI-HDL act)
Nc1ccc(Oc2ccc3nc(-c4ccccc4)c(-c4ccc([N+](=O)[O-])cc4)nc3c2)cc1	SR-BI HDL uptake 76.4
COc1ccc(Cl)cc1NC(=O)CN(C)CC(=O)Nc1ccccc1N1CCOCC1	SR-BI HDL uptake 77.8
CC1(C)C(=O)CC[C@]2(C)C3C(=O)C=C4[C@H]5C[C@@](C)(C(=O)O)CC[C@]5(C)CC[C@]4(C)[C@]3(C)CC[C@@H]12 (some centres not stated)	none (no result: FID counter)
COc1cc(CNCc2cccc3ccccc23)cc(OC)c1	Kir21 block -4.7
Nc1cc(=O)[nH]c(SCCSc2cc(Cl)ccc2Cl)n1	none (no result: TMEM16A act)
COc1ccc(NC(=O)CCn2c(=O)c3cccn3c3ccccc32)c(OC)c1	SR-BI HDL uptake 75
CCN(CC)CC(=O)Nc1ccc(/C(C)=N/NC2=NCCN2)cc1	none
S=C(NCc1ccc(Cl)cc1)NCc1ccccn1	none
Cc1ccc(C)c(NC(=O)C2CCN(S(=O)(=O)c3ccc4c(c3)NC(=O)CO4)CC2)c1	none
COc1ccc(S(=O)(=O)N(Cc2cccs2)C2CCCC2)cc1	TMEM16A inh 100
Cc1cccc(OCC(=O)NCC(C)(C)N2CCOCC2)c1	none (no result: FID counter, TMEM16A inh, Kir21 block)
CN(c1ccccc1)S(=O)(=O)c1cc(C(=O)NCCCn2ccnc2)ccc1Cl	none (no result: FID counter, TMEM16A inh, Kir21 block)
O=C1Cc2ccccc2Sc2c(OCCN3CCCCC3)cccc21	Kir21 block -7.73
Cc1ccc(-n2nc(C)cc2NC(=O)c2ccc(C)s2)cc1	SR-BI HDL uptake 87
CCOc1ccc(NC(=O)CN(C)C(=O)c2ccccc2OCc2cccc(C)c2)cc1OCC	SR-BI HDL uptake 86 (no result: FID counter, TMEM16A inh, Kir21 block)
CCOc1ccccc1C(=O)NCC(=O)NCC(c1ccco1)N1CCCCC1 (configuration not stated)	none (no result: FID counter)
CCOCCn1cnc2sc(C(=O)NCCCN3CCOCC3)c(C)c2c1=O	none
CCOc1ccccc1NC(=O)C(OC(=O)c1ccc(N(C)C)cc1)c1ccccc1 (configuration not stated)	none (no result: SR-BI HDL uptake, SR-BI DiI-HDL act)
CC1(c2ccc(Cl)cc2)NC(=O)N(CC(=O)N2CCc3ccccc32)C1=O (configuration not stated)	none (no result: FID counter, TMEM16A inh, Kir21 block)
CCN1CCN(c2cc(C)c3cc(NC(=O)c4cncc(Br)c4)ccc3n2)CC1	FID counter 38
Cc1cccc2c1nc(-c1ccccc1)n1cnnc21	SR-BI DiI-HDL act 854
O=C(COc1ccccc1)N=C1SC2CS(=O)(=O)CC2N1c1ccc(F)cc1F (configuration not stated)	none
Cc1ccc(-n2ncc3c2CCCC3NC(=O)c2ocnc2C)cc1C (configuration not stated)	none
COCCN1C(=O)/C(=C/c2ccc(OCc3ccc(C(=O)O)cc3)c(OC)c2)SC1=Nc1ccccc1	TMEM16A inh 100
C/C(=N\NC(=O)c1cc2ccccc2cc1O)c1cccs1	none
CN(c1ccc(C(=O)Nc2cccnc2)cc1)S(=O)(=O)c1ccccc1	TMEM16A act -4.99 (no result: SR-BI HDL uptake, SR-BI DiI-HDL act)
CCc1noc(C)c1C(=O)N1CCN(S(=O)(=O)c2ccccc2C(F)(F)F)CC1	none (no result: FID counter, TMEM16A inh, Kir21 block)
O=C(NNC(=O)c1cc2ccccc2cc1O)c1cccs1	SR-BI HDL uptake 115
CCCc1cc(=O)oc2cc(C)cc(OCC(=O)Nc3ccc(CN4CCOCC4)cc3)c12	none
O=C(CS(=O)(=O)c1ccccc1)Nc1ncc([N+](=O)[O-])s1	none (no result: SR-BI HDL uptake, SR-BI DiI-HDL act)
COc1ccc(CCNC(=O)CCc2nnc(Cc3ccc4c(c3)OCO4)o2)c(OC)c1	none
O=C1C(C=NCCCn2ccnc2)=C(O)c2ccccc21	none
O=C(CCCn1cnc([N+](=O)[O-])n1)Nc1cccc(O)c1	none
Cc1ccc(N=C2C(=O)Nc3ccc(C)c(Br)c32)cc1	TMEM16A inh 25
CC(C)Cn1c(SCC(=O)Nc2cc(Cl)c(Cl)cc2Cl)nc(O)cc1=O	none (no result: FID counter)
